Here are results for 38 compounds from the M2OR odorant receptor database.

The structures appear in SMILES notation.
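Further: active if original authors judged signal statistically different from baseline.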

In one assay the target is T1, UniProt Q8VGJ3.
T1 sequence (whole entry): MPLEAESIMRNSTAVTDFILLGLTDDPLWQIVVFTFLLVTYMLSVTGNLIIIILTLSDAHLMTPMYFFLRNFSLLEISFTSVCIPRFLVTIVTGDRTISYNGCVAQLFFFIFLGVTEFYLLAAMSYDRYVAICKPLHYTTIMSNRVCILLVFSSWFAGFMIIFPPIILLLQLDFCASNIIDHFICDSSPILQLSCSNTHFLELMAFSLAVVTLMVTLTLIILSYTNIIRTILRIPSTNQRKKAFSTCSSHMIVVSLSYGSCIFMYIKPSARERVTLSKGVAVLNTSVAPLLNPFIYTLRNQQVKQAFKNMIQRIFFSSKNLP
The note with it: stereoisomer not certain. Summed up:
(§1)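 Whether a receptor–molecule pair is responsive (active) rests on the original authors' judgment that its measured signal was statistically different from baseline. Pairs without that judgment are non-responsive (inactive). Sources used varied assay methods, commonly transient luciferase assays in mammalian cell lines.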
In the case of `CCCCCC=CCCC=O`, the “odorant receptor agonist call” value was “inactive”.
Same read-out and setting: for `C=C(C)C1CC=C(C)CC1` (stereo unspecified) the value was “inactive”.
In the case of `CC(C)CCN`, the “odorant receptor agonist call” value is “inactive”.
For `CNc1ccccc1C(=O)OC`, the “odorant receptor agonist call” value was “inactive”.
Same read-out and setting: for `Cc1ccc2c(c1)OCC(=O)CO2` the value was “inactive”; for `CCCCCCC(=O)OCCCC`, “inactive”; for `CCOC(=O)CC(C)C`, “inactive”.
For the compound `OCC=Cc1ccccc1`, the “odorant receptor agonist call” value is “inactive”.
As for `CC(C)=C1CCC(C)CC1=O` (stereo unspecified), the “odorant receptor agonist call” value is “inactive”.
Regarding `CC(=O)C1(C)CC2=C(CCCC2(C)C)CC1C` (stereo unspecified), the “odorant receptor agonist call” value is “inactive”.
As for `COC(OC)c1ccccc1`, the “odorant receptor agonist call” value is “inactive”.
`CC=C(C)C=O`: the “odorant receptor agonist call” value was “inactive”.
The same measure, in the same setting: for `C=CC(=O)CCCCC` the value was “inactive”.
Same read-out and setting: for `OCCc1ccccc1` the value was “inactive”; for `CC(C)CS`, “inactive”.
As to `CCCCCC(C)O` (stereo unspecified), the “odorant receptor agonist call” value is “inactive”.
Take `CCCCCCC(C)O` (stereo unspecified): the “odorant receptor agonist call” value is “inactive”.
Regarding `CCC=CCCCCC=O`, the “odorant receptor agonist call” value is “inactive”.
In the case of `CCN(CC)CC`, the “odorant receptor agonist call” value was “inactive”.
Still for that read-out and setting: for `COc1ccccc1` the value was “inactive”.
On to `COc1nccnc1C(C)C`, for which the “odorant receptor agonist call” value was “inactive”.
On the same count and under the same terms, for `COc1nccnc1C` the value was “inactive”; for `CCc1ccc(O)cc1`, “inactive”; for `CCCC=O`, “inactive”.
For `CC(=O)OCc1ccc2c(c1)OCO2`, the “odorant receptor agonist call” value was “inactive”.
`Cc1occc1SSc1ccoc1C`: the “odorant receptor agonist call” value was “inactive”.
Same read-out and setting: for `CCCCCCCCCC=CC=O` the value was “inactive”; for `O=C(OCc1ccccc1)c1ccccc1O`, “inactive”.
Turning to `CCc1ncc(C)nc1CC`, the “odorant receptor agonist call” value was “inactive”.
`CC(=O)OC1(C)CCC23CC1C(C)(C)C2CCC3C` (stereo unspecified): the “odorant receptor agonist call” value is “inactive”.
With `CCC=CCCC=CC=O`, the “odorant receptor agonist call” value is “inactive”.
As for `CCCCCOC(=O)CCC`, the “odorant receptor agonist call” value was “inactive”.
For `CCCCCCCCCCCO`, the “odorant receptor agonist call” value was “inactive”.
Consider `CCc1ccccc1O`, for which the “odorant receptor agonist call” value was “inactive”.
Same read-out and setting: for `CC(C)=CCCC(C)=CCOC(=O)C(C)C` the value was “inactive”; for `CCCCCCCCCCOC(C)=O`, “inactive”.
As for `CCSCC`, the “odorant receptor agonist call” value was “inactive”.
Still for that read-out and setting: for `Cc1ccc(C(C)C)cc1` the value was “inactive”.

A further assay deals with T2, UniProt Q8VGL0.
T2 sequence (whole entry): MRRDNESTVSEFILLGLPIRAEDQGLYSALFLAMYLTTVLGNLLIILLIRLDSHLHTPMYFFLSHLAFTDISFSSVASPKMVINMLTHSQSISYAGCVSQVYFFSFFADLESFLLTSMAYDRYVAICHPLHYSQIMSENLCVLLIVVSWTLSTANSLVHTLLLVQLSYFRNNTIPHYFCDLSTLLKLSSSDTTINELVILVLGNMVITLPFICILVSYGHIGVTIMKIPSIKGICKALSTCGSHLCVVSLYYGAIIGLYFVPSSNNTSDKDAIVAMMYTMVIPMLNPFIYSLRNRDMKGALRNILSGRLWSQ
The note with it: stereoisomer not certain. Summed up: as §1
For the compound `CCCCCC=CCCC=O`, the “odorant receptor agonist call” value is “inactive”.
On to `C=C(C)C1CC=C(C)CC1` (stereo unspecified), for which the “odorant receptor agonist call” value was “inactive”.
Still for that read-out and setting: for `CC(C)CCN` the value was “inactive”.
For `CNc1ccccc1C(=O)OC`, the “odorant receptor agonist call” value is “inactive”.
For `Cc1ccc2c(c1)OCC(=O)CO2`, the “odorant receptor agonist call” value was “inactive”.
Consider `CCCCCCC(=O)OCCCC`, for which the “odorant receptor agonist call” value was “inactive”.
As for `CCOC(=O)CC(C)C`, the “odorant receptor agonist call” value was “inactive”.
On to `OCC=Cc1ccccc1`, for which the “odorant receptor agonist call” value is “inactive”.
The same measure, in the same setting: for `CC(C)=C1CCC(C)CC1=O` (stereo unspecified) the value was “inactive”.
The same measure, in the same setting: for `CC(=O)C1(C)CC2=C(CCCC2(C)C)CC1C` (stereo unspecified) the value was “inactive”; for `COC(OC)c1ccccc1`, “inactive”; for `CC=C(C)C=O`, “inactive”.
With `C=CC(=O)CCCCC`, the “odorant receptor agonist call” value is “inactive”.
With `OCCc1ccccc1`, the “odorant receptor agonist call” value was “inactive”.
`CC(C)CS`: the “odorant receptor agonist call” value is “inactive”.
Turning to `CCCCCC(C)O` (stereo unspecified), the “odorant receptor agonist call” value was “inactive”.
With `CCCCCCC(C)O` (stereo unspecified), the “odorant receptor agonist call” value is “inactive”.
`CCC=CCCCCC=O`: the “odorant receptor agonist call” value is “inactive”.
In the case of `CCN(CC)CC`, the “odorant receptor agonist call” value was “inactive”.
As to `COc1ccccc1`, the “odorant receptor agonist call” value was “inactive”.
Turning to `COc1nccnc1C(C)C`, the “odorant receptor agonist call” value was “inactive”.
Still for that read-out and setting: for `COc1nccnc1C` the value was “inactive”; for `CCc1ccc(O)cc1`, “inactive”.
`CCCC=O`: the “odorant receptor agonist call” value is “inactive”.
As to `CC(=O)OCc1ccc2c(c1)OCO2`, the “odorant receptor agonist call” value is “inactive”.
Still for that read-out and setting: for `Cc1occc1SSc1ccoc1C` the value was “inactive”.
Still for that read-out and setting: for `CCCCCCCCCC=CC=O` the value was “inactive”.
As for `O=C(OCc1ccccc1)c1ccccc1O`, the “odorant receptor agonist call” value was “inactive”.
Consider `CCc1ncc(C)nc1CC`, for which the “odorant receptor agonist call” value was “inactive”.
On the same count and under the same terms, for `CC(=O)OC1(C)CCC23CC1C(C)(C)C2CCC3C` (stereo unspecified) the value was “inactive”; for `CCC=CCCC=CC=O`, “inactive”.
Consider `CCCCCOC(=O)CCC`, for which the “odorant receptor agonist call” value is “inactive”.
`CCCCCCCCCCCO`: the “odorant receptor agonist call” value is “inactive”.
With `CCc1ccccc1O`, the “odorant receptor agonist call” value is “active”.
As to `CC(C)=CCCC(C)=CCOC(=O)C(C)C`, the “odorant receptor agonist call” value is “inactive”.
For `CCCCCCCCCCOC(C)=O`, the “odorant receptor agonist call” value is “inactive”.
`CCSCC`: the “odorant receptor agonist call” value is “inactive”.
As to `Cc1ccc(C(C)C)cc1`, the “odorant receptor agonist call” value is “inactive”.
